According to ChEMBL document CHEMBL1123402, “Saturated analogues of poison ivy allergens. Synthesis of trans,trans- and cis,trans-3-alkyl-1,2-cyclohexanediols and sensitizing properties in allergic contact dermatitis” (1986):
Where “and” joins values, the source holds several entries; their conditions need not be identical. Identical values can stand only once.

Key:
Cavia porcellus [1] = species: Cavia porcellus; assay: Allergic contact dermatitis in guinea pig at 3.8 umol (5 injections) and expressed as number of animals reading with a test intensity of 2; type: functional
Summary of the method: (§1)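 Sensitization by the FCAT method with five injections: the first sensitization was boosted by two injections of alkylcyclohexanediol in Freund complete adjuvant 1 week after the first test. Open epicutaneous challenge used the stated dose in ethanol, read at 48 h on a 0–3 erythema/swelling scale. Irritation thresholds were set on FCA-injected controls, with groups of eight per experiment.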

Cavia porcellus [2] = species: Cavia porcellus; assay: Allergic contact dermatitis in guinea pig at 7.6 umol (5 injections) and expressed as number of animals reading with a test intensity of 2; type: functional; summary of the method: as §1
Cavia porcellus [3] = species: Cavia porcellus; assay: Allergic contact dermatitis in guinea pig at 7.6 umol (3 injections) and expressed as number of animals reading with a test intensity of 1; type: functional
Summary of the method: (§2)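 Guinea pigs sensitized with the alkylcyclohexanediol in Freund complete adjuvant (3-injection schedule per curator). Elicitation by open epicutaneous test of the dose in ethanol. Read at 48 h on a scale: 0 none, 0.5 slight partial erythema, 1 erythema over the whole area, 2 erythema plus swelling, 3 swelling well beyond the area. FCA-treated control groups of eight animals.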

Cavia porcellus [4] = species: Cavia porcellus; assay: Allergic contact dermatitis in guinea pig at 7.6 umol (3 injections) and expressed as number of animals reading with a test intensity of 0.5; type: functional; summary of the method: as §2
Cavia porcellus [5] = species: Cavia porcellus; assay: Allergic contact dermatitis in guinea pig at 3.8 umol (3 injections) and expressed as number of animals reading with a test intensity of 1; type: functional; summary of the method: as §2
Cavia porcellus [6] = species: Cavia porcellus; assay: Allergic contact dermatitis in guinea pig at 3.8 umol (3 injections) and expressed as number of animals reading with a test intensity of 2; type: functional; summary of the method: as §2
Cavia porcellus [7] = species: Cavia porcellus; assay: Ability to induce allergic contact dermatitis in guinea pig at 3.8 umol (5 injections) and expressed as average skin reaction; type: functional; summary of the method: as §1
Cavia porcellus [8] = species: Cavia porcellus; assay: Allergic contact dermatitis in guinea pig at 3.8 umol (5 injections) and expressed as number of animals reading with a test intensity of 1; type: functional; summary of the method: as §1
Cavia porcellus [9] = species: Cavia porcellus; assay: Ability to induce allergic contact dermatitis in guinea pig at 7.6 umol (3 injections) and expressed as average skin reaction; type: functional; summary of the method: as §2
Cavia porcellus [10] = species: Cavia porcellus; assay: Allergic contact dermatitis in guinea pig at 3.8 umol (5 injections) and expressed as number of animals reading with a test intensity of 0.5; type: functional; summary of the method: as §1
Cavia porcellus [11] = species: Cavia porcellus; assay: Allergic contact dermatitis in guinea pig at 7.6 umol (5 injections) and expressed as number of animals reading with a test intensity of 0.5; type: functional; summary of the method: as §1
Cavia porcellus [12] = species: Cavia porcellus; assay: Ability to induce allergic contact dermatitis in guinea pig at 3.8 umol (5 injections)of the compound and expressed as no. of positive animals out of 16; type: functional
Cavia porcellus [13] = species: Cavia porcellus; assay: Allergic contact dermatitis in guinea pig at 3.8 umol (5 injections) and expressed as number of animals reading with a test intensity of 0; type: functional; summary of the method: as §1
Cavia porcellus [14] = species: Cavia porcellus; assay: Ability to induce allergic contact dermatitis in guinea pig at 7.6 umol (5 injections)of the compound and expressed as no. of positive animals out of 16; type: functional
Cavia porcellus [15] = species: Cavia porcellus; assay: Ability to induce allergic contact dermatitis in guinea pig at 3.8 umol (3 injections)of the compound and expressed as no. of positive animals out of 16; type: functional; summary of the method: as §2
Cavia porcellus [16] = species: Cavia porcellus; assay: Allergic contact dermatitis in guinea pig at 7.6 umol (3 injections) and expressed as number of animals reading with a test intensity of 0; type: functional; summary of the method: as §2
Cavia porcellus [17] = species: Cavia porcellus; assay: Allergic contact dermatitis in guinea pig at 3.8 umol (3 injections) and expressed as number of animals reading with a test intensity of 0; type: functional; summary of the method: as §2
Cavia porcellus [18] = species: Cavia porcellus; assay: Ability to induce allergic contact dermatitis in guinea pig at 3.8 umol (3 injections) and expressed as average skin reaction; type: functional; summary of the method: as §2
Cavia porcellus [19] = species: Cavia porcellus; assay: Ability to induce allergic contact dermatitis in guinea pig at 7.6 umol (3 injections)of the compound and expressed as no. of positive animals out of 16; type: functional; summary of the method: as §2
Cavia porcellus [20] = species: Cavia porcellus; assay: Allergic contact dermatitis in guinea pig at 3.8 umol (3 injections) and expressed as number of animals reading with a test intensity of 0.5; type: functional; summary of the method: as §2
Cavia porcellus [21] = species: Cavia porcellus; assay: Allergic contact dermatitis in guinea pig at 7.6 umol (3 injections) and expressed as number of animals reading with a test intensity of 2; type: functional; summary of the method: as §2
Cavia porcellus [22] = species: Cavia porcellus; assay: Ability to induce allergic contact dermatitis in guinea pig at 7.6 umol (3 injections)of the compound and expressed as no. of positive animals out of 8; type: functional; summary of the method: as §2
Cavia porcellus [23] = species: Cavia porcellus; assay: Ability to induce allergic contact dermatitis in guinea pig at 3.8 umol (5 injections) and expressed as no. of positive animals out of 8; type: functional; summary of the method: as §1
Cavia porcellus [24] = species: Cavia porcellus; assay: Ability to induce allergic contact dermatitis in guinea pig at 3.8 umol (3 injections)of the compound and expressed as no. of positive animals out of 8; type: functional; summary of the method: as §2
Cavia porcellus [25] = species: Cavia porcellus; assay: (§3) Allergic contact dermatitis in guinea pig at 7.6 umol (5 injections) and expressed as number of animals reading with a test intensity of 1; type: functional; summary of the method: as §1
Cavia porcellus [26] = species: Cavia porcellus; assay: Ability to induce allergic contact dermatitis in guinea pig at 14 umol (5 injections) and expressed as average skin reaction; type: functional; summary of the method: as §1
Cavia porcellus [27] = species: Cavia porcellus; assay: (§4) Ability to induce allergic contact dermatitis in guinea pig at 7.6 umol (5 injections) and expressed as average skin reaction; type: functional; summary of the method: as §1
Cavia porcellus [28] = species: Cavia porcellus; assay: Ability to induce allergic contact dermatitis in guinea pig at 3.8 umol (5 injections)of the compound and expressed as no. of positive animals out of 8; type: functional; summary of the method: as §1
Cavia porcellus [29] = species: Cavia porcellus; assay: Allergic contact dermatitis in guinea pig at 14 umol (3 injections) and expressed as number of animals reading with a test intensity of 2; type: functional; summary of the method: as §2
Cavia porcellus [30] = species: Cavia porcellus; assay: Allergic contact dermatitis in guinea pig at 7.6 umol (5 injections) and expressed as number of animals reading with a test intensity of 0; type: functional; summary of the method: as §1
Cavia porcellus [31] = species: Cavia porcellus; assay: Allergic contact dermatitis in guinea pig at 14 umol (5 injections) and expressed as number of animals reading with a test intensity of 0.5; type: functional; summary of the method: as §1
Cavia porcellus [32] = species: Cavia porcellus; assay: Ability to induce allergic contact dermatitis in guinea pig at 14 umol (5 injections)of the compound and expressed as no. of positive animals out of 8; type: functional; summary of the method: as §1
Cavia porcellus [33] = species: Cavia porcellus; assay: as §4; type: functional; summary of the method: as §1; remark: listed apart in the source
Cavia porcellus [34] = species: Cavia porcellus; assay: Allergic contact dermatitis in guinea pig at 14 umol (5 injections) and expressed as number of animals reading with a test intensity of 2; type: functional; summary of the method: as §1
Cavia porcellus [35] = species: Cavia porcellus; assay: Ability to induce allergic contact dermatitis in guinea pig at 14 umol (3 injections) and expressed as average skin reaction; type: functional; summary of the method: as §2
Cavia porcellus [36] = species: Cavia porcellus; assay: Ability to induce allergic contact dermatitis in guinea pig at 3.8 umol (3 injections)of the compound and expressed as no. of positive animals out of 8
Cavia porcellus [37] = species: Cavia porcellus; assay: Ability to induce allergic contact dermatitis in guinea pig at 14 umol (3 injections)of the compound and expressed as no. of positive animals out of 8; type: functional; summary of the method: as §2
Cavia porcellus [38] = species: Cavia porcellus; assay: Ability to induce allergic contact dermatitis in guinea pig at 7.6 umol (5 injections)of the compound and expressed as no. of positive animals out of 8; type: functional; summary of the method: as §1
Cavia porcellus [39] = species: Cavia porcellus; assay: Allergic contact dermatitis in guinea pig at 14 umol (3 injections) and expressed as number of animals reading with a test intensity of 0; type: functional; summary of the method: as §2
Cavia porcellus [40] = species: Cavia porcellus; assay: Allergic contact dermatitis in guinea pig at 14 umol (3 injections) and expressed as number of animals reading with a test intensity of 1; type: functional; summary of the method: as §2
Cavia porcellus [41] = species: Cavia porcellus; assay: Allergic contact dermatitis in guinea pig at 14 umol (5 injections) and expressed as number of animals reading with a test intensity of 0; type: functional; summary of the method: as §1
Cavia porcellus [42] = species: Cavia porcellus; assay: Allergic contact dermatitis in guinea pig at 14 umol (5 injections) and expressed as number of animals reading with a test intensity of 1; type: functional; summary of the method: as §1
Cavia porcellus [43] = species: Cavia porcellus; assay: Allergic contact dermatitis in guinea pig at 14 umol (3 injections) and expressed as number of animals reading with a test intensity of 0.5; type: functional; summary of the method: as §2
Cavia porcellus [44] = species: Cavia porcellus; assay: as §3; type: functional; summary of the method: as §1; remark: listed apart in the source

CCCCCCCCCCCCCCC[C@H]1CCC[C@@H](O)[C@@H]1O
No. of animals (Cavia porcellus [1]): 1 | No. of animals (Cavia porcellus [2]): 0 | No. of animals (Cavia porcellus [3]): 12 | No. of animals (Cavia porcellus [4]): 2 | No. of animals (Cavia porcellus [5]): 4 | No. of animals (Cavia porcellus [6]): 0 | Average skin reaction (Cavia porcellus [7]): 0.8 | No. of animals (Cavia porcellus [8]): 9 | Average skin reaction (Cavia porcellus [9]): 0.8 | No. of animals (Cavia porcellus [10]): 4 | No. of animals (Cavia porcellus [11]): 2 and 1 | No. of positive animals (Cavia porcellus [12]): 14 | No. of animals (Cavia porcellus [13]): 2 | No. of positive animals (Cavia porcellus [14]): 15 | No. of positive animals (Cavia porcellus [15]): 12 | No. of animals (Cavia porcellus [16]): 2 | No. of animals (Cavia porcellus [17]): 4 | Average skin reaction (Cavia porcellus [18]): 0.5 | No. of positive animals (Cavia porcellus [19]): 14 | No. of animals (Cavia porcellus [20]): 8

CCCCCCCCCCCCCCC[C@H]1CCC[C@H](O)[C@@H]1O
No. of animals (Cavia porcellus [1]): 0 | No. of animals (Cavia porcellus [21]): 0 | No. of animals (Cavia porcellus [2]): 0 | No. of animals (Cavia porcellus [3]): 1 | No. of animals (Cavia porcellus [4]): 6 | No. of animals (Cavia porcellus [5]): 0 | No. of animals (Cavia porcellus [6]): 0 | Average skin reaction (Cavia porcellus [7]): 0.5 | No. of animals (Cavia porcellus [8]): 2 | Average skin reaction (Cavia porcellus [9]): 0.5 | No. of animals (Cavia porcellus [10]): 4 | No. of positive animals (Cavia porcellus [22]): 7 | No. of animals (Cavia porcellus [11]): 2 and 1 | No. of animals (Cavia porcellus [13]): 2 | No. of positive animals (Cavia porcellus [23]): 6 | No. of positive animals (Cavia porcellus [24]): 5 | No. of animals (Cavia porcellus [16]): 1 | No. of animals (Cavia porcellus [17]): 3 | Average skin reaction (Cavia porcellus [18]): 0.3 | No. of animals (Cavia porcellus [20]): 5

CCCCCCCCCC[C@H]1CCC[C@@H](O)[C@@H]1O
No. of animals (Cavia porcellus [25]): 5 | No. of animals (Cavia porcellus [1]): 0 | Average skin reaction (Cavia porcellus [26]): 0.9 | No. of animals (Cavia porcellus [2]): 0 | Average skin reaction (Cavia porcellus [27]): 0.7 | No. of positive animals (Cavia porcellus [28]): 6 | No. of animals (Cavia porcellus [29]): 2 | No. of animals (Cavia porcellus [30]): 2 and 1 | No. of animals (Cavia porcellus [5]): 1 | No. of animals (Cavia porcellus [31]): 3 | No. of positive animals (Cavia porcellus [32]): 7 | No. of animals (Cavia porcellus [6]): 0 | Average skin reaction (Cavia porcellus [33]): 0.5 | Average skin reaction (Cavia porcellus [7]): 0.5 | No. of animals (Cavia porcellus [34]): 2 | Average skin reaction (Cavia porcellus [35]): 0.9 | No. of positive animals (Cavia porcellus [36]): 4 | No. of positive animals (Cavia porcellus [37]): 6 | No. of animals (Cavia porcellus [8]): 2 | No. of positive animals (Cavia porcellus [38]): 6 and 7 | No. of animals (Cavia porcellus [10]): 4 | No. of animals (Cavia porcellus [39]): 2 | No. of animals (Cavia porcellus [40]): 2 | No. of animals (Cavia porcellus [13]): 2 | No. of animals (Cavia porcellus [41]): 1 | No. of animals (Cavia porcellus [42]): 2 | No. of animals (Cavia porcellus [43]): 2 | No. of animals (Cavia porcellus [17]): 4 | No. of animals (Cavia porcellus [44]): 1 | Average skin reaction (Cavia porcellus [18]): 0.3 | No. of animals (Cavia porcellus [20]): 3
